Test results taken from ChEMBL document CHEMBL1133720, “Structural studies on bioactive compounds. 32. Oxidation of tyrphostin protein tyrosine kinase inhibitors with hypervalent iodine reagents” (J Med Chem, 2000).
Each block holds one compound with its values, some of them ahead of it.

Tests used:
MDA-MB-468 = assay: Inhibition of MDA-468 human breast tumor cell proliferation; assay type: functional, cell-based
Method in brief: (§1)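 Seven-day MTT assay at 250-300 cells/well in RPMI 1640 with 10% FCS. After a 24-h drug-free attachment at 37 °C/5% CO₂, drug was added at 1 nM-100 µM (final DMSO <0.25%). MTT was added at a final 400 µg/mL for 4 h, formazan was dissolved in DMSO-glycine (4:1) and absorbance read at 550 nm. IC50 is the mean of at least three experiments.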

MCF7 [1] = assay: Inhibition of MCF-7/adr human breast tumor cell proliferation; assay type: functional, cell-based; method in brief: as §1
MCF7 [2] = assay: Inhibition of TGF-alpha stimulated MCF-7 human breast tumor cell proliferation; assay type: functional, cell-based
Method in brief: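 MCF-7 cells, 5 × 10³/well, were plated in phenol red-free RPMI 1640 with 5% charcoal-stripped FCS and allowed to attach overnight. Growth factor (IGF-I, IGF-II or TGF-α, as the line names) was then added together with drug. Cells grew a further 7 days, and viable cells were counted by MTT. IC50 is the mean of at least three experiments.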

MCF7 [3] = assay: (§2) Inhibition of MCF-7 human breast tumor cell proliferation; assay type: functional, cell-based; method in brief: as §1
MCF7 [4] = assay: as §2; assay type: functional, cell-based; method in brief: as §1; remark: listed apart in the source
SK-BR-3 = assay: Inhibition of SBBr3 human breast tumor cell proliferation; assay type: functional, cell-based; method in brief: as §1
T47D = assay: Inhibition of T47D human breast tumor cell proliferation; assay type: functional, cell-based; method in brief: as §1
MDA-MB-231 = assay: Inhibition of MDA-231 human breast tumor cell proliferation; assay type: functional, cell-based
Method in brief: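 MTT assay, 7-day continuous drug exposure. Cells seeded at 250-300 cells/well in RPMI 1640 with 10% FCS and penicillin/streptomycin, attached over 24 h drug-free at 37 °C/5% CO2. Drug range 1 nM-100 µM from DMSO stocks, final DMSO <0.25%. MTT 400 µg/mL final for 4 h, formazan dissolved in DMSO-glycine, absorbance 550 nm. IC50 is the mean of at least three experiments.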

ZR-75-1 = assay: Inhibition of ZR-75-1 human breast tumor cell proliferation; assay type: functional, cell-based; method in brief: as §1
[5] = target: Receptor tyrosine-protein kinase erbB-2; assay: Inhibition of c-erbB2 receptor
Cell line = assay: Inhibition of proliferation in NCI panel of 60 human cell lines (Range is 20-80 uM); assay type: functional

- IC50 (MDA-MB-468): 0.06 µM
- IC50 (MCF7 [1]): 52.8 µM
- IC50 (MCF7 [2]): 2.3 µM
- IC50 (MCF7 [3]): 2.7 µM
- IC50 (MCF7 [4]): 0.7 µM
- IC50 (SK-BR-3): 0.5 µM
- IC50 (T47D): 6 µM
- IC50 (MDA-MB-231): 51 µM
Structure (SMILES): COc1cc(/C=C(\C#N)c2ccccn2)ccc1O
- IC50 (ZR-75-1): 2.6 µM

- IC50 [5]: 0.35 µM
Structure (SMILES): COc1cc(/C=C(\C#N)C(N)=O)cc(Sc2nc3ccccc3s2)c1O

Structure (SMILES): COc1cc(C=O)cc(-c2cc(C=O)cc(OC)c2O)c1O
- GI50 (Cell line): 80 µM

- IC50 (MDA-MB-468): 0.3 µM
- IC50 (MCF7 [1]): 25.2 µM
- IC50 (MCF7 [2]): 41 µM
- IC50 (MCF7 [3]): 41.8 µM
- IC50 (MCF7 [4]): 20 µM
- IC50 (SK-BR-3): 6.5 µM
- IC50 (T47D): 48.7 µM
- IC50 (MDA-MB-231): 39.8 µM
Structure (SMILES): N#C/C(=C\c1ccc(Oc2ccccc2)c(I)c1)c1ccccn1
- IC50 (ZR-75-1): 24.7 µM

Structure (SMILES): COC(=O)/C(C#N)=C/c1ccc(Oc2ccccc2)c(I)c1
- GI50 (Cell line): 80 µM

Structure (SMILES): COc1cc(/C=C(\C#N)c2ccccn2)cc(-c2cc(/C=C(\C#N)c3ccccn3)cc(OC)c2O)c1O
- GI50 (Cell line): 80 µM

Structure (SMILES): N#C/C(=C\c1ccc(Oc2ccccc2)c(I)c1)C(=O)NCCCc1ccccc1
- GI50 (Cell line): 80 µM

Structure (SMILES): CCOc1cc(C=C(C#N)C#N)cc(-c2cc(C=C(C#N)C#N)cc(OCC)c2O)c1O
- GI50 (Cell line): 80 µM

Structure (SMILES): COC(=O)/C(C#N)=C/c1cc(OC)c(O)c(-c2cc(/C=C(\C#N)C(=O)OC)cc(OC)c2O)c1
- GI50 (Cell line): 80 µM

Structure (SMILES): N#CC(C#N)=Cc1ccc(Oc2ccccc2)c(I)c1
- GI50 (Cell line): 80 µM

Structure (SMILES): COc1cc(C(C)=O)cc(-c2cc(C(C)=O)cc(OC)c2O)c1O
- GI50 (Cell line): 80 µM

Structure (SMILES): COc1cc(/C=C(\C#N)C(N)=O)cc(-c2cc(/C=C(\C#N)C(N)=O)cc(OC)c2O)c1O
- GI50 (Cell line): 80 µM

Structure (SMILES): N#C/C(=C\c1ccc(Oc2ccccc2)c(I)c1)C(N)=O
- GI50 (Cell line): 80 µM

Structure (SMILES): COc1cc(C=C(C#N)C#N)cc(-c2cc(C=C(C#N)C#N)cc(OC)c2O)c1O
- GI50 (Cell line): 80 µM

- IC50 (MDA-MB-468): 0.45 µM
- IC50 (MCF7 [1]): 51.2 µM
- IC50 (MCF7 [2]): 67.7 µM
- IC50 (MCF7 [3]): 73.8 µM
- IC50 (MCF7 [4]): 15 µM
- IC50 (SK-BR-3): 7.8 µM
- IC50 (T47D): 36.3 µM
- IC50 (MDA-MB-231): 40.3 µM
Structure (SMILES): N#C/C(=C\c1ccc(O)cc1)c1ccccn1
- IC50 (ZR-75-1): 48.5 µM

Structure (SMILES): COC(=O)c1cc(OC)c(O)c(-c2cc(C(=O)OC)cc(OC)c2O)c1
- GI50 (Cell line): 80 µM

Structure (SMILES): COC1=C2C[C@@H](C)C[C@H](OC)[C@H](O)[C@@H](C)/C=C(\C)[C@H](OC(N)=O)[C@@H](OC)/C=C\C=C(/C)C(=O)NC(=CC1=O)C2=O [GELDANAMYCIN]
- GI50 (Cell line): 0.327 µM
